{"data": "Published values from different studies"}
{"SMILES": "CCOC(=O)[C@@]12C[C@@H]1[C@@H](n1ccc3c(NC)nc(C#Cc4ccc(Cl)s4)nc31)[C@H](O)[C@@H]2O", "species": "male Sprague-Dawley rat", "medium": "plasma", "route": "oral", "dose": "10 mg/kg", "Tmax": "1.17 h"}
{"SMILES": "N#Cc1[nH]nnc1-c1csc(-c2ccc(Cl)cc2)n1", "species": "male Sprague-Dawley rat", "medium": "plasma", "route": "oral", "dose": "10 mg/kg", "Tmax": "1 h"}
{"SMILES": "COc1nc(-c2cc(C)c(N[C@@H](C)c3cc(F)cc(F)c3)nn2)ccc1-n1cnc(C)c1", "species": "male Sprague-Dawley rat", "medium": "plasma", "route": "intravenous", "dose": "1 mg/kg", "setting": "single dose", "Tmax": "0.083 h"}
{"SMILES": "CCc1cc(C(=O)NC)c2nccc(N3CCc4c(cc(Cn5ccnc5)cc4-c4cn(C)nc4C(F)(F)F)C3=O)c2c1", "species": "male Sprague-Dawley rat", "medium": "plasma", "route": "oral", "dose": "50 mg/kg", "setting": "single dose", "Tmax": "0.8 h"}
{"SMILES": "CNCc1cc(-c2ccccc2F)n(S(=O)(=O)c2cccnc2)c1", "species": "male Sprague-Dawley rat", "medium": "plasma", "route": "oral", "dose": "10 mg/kg", "Tmax": "1 h"}
{"SMILES": "C=CC(=O)N1CC2CC(n3nc(-c4ccc(C(=O)Nc5ccccn5)cc4)c4c(N)ncnc43)CC2C1 (stereo not shown)", "species": "male Wistar rat", "medium": "plasma", "route": "oral", "dose": "300 mg/kg", "Tmax": "4 h"}
{"SMILES": "O=C(Nc1cc(F)c(F)c(F)c1)c1ccc(F)c(S(=O)(=O)NCc2cccc(B(O)O)c2)c1", "species": "male Sprague-Dawley rat", "medium": "plasma", "route": "intravenous", "dose": "2 mg/kg", "Tmax": "0.08 h"}
{"SMILES": "Cc1cc(Nc2ccc(C(F)(F)F)nc2)n2nc(C(C)(F)F)nc2n1", "species": "rat", "medium": "plasma", "route": "oral", "dose": "200 mg/kg", "Tmax": "12 h"}
{"SMILES": "Cc1c(-c2ccccc2)cccc1N1C(=O)c2cc(CN[C@H](C(=O)O)C(C)O)c(OCc3cccc(C#N)c3)cc2C1=O (stereo partly shown)", "species": "Sprague-Dawley rat", "medium": "plasma", "route": "intravenous", "dose": "5 mg/kg", "Tmax": "0.08 h"}
{"SMILES": "COCCOC(=O)C1=C(C)NC(C)=C(C(=O)OC(C)C)C1c1cccc([N+](=O)[O-])c1 (stereo not shown)", "species": "male Sprague-Dawley rat", "medium": "plasma", "route": "oral", "dose": "12 mg/kg", "Tmax": "0.33 h"}
{"SMILES": "CC(C)OC(=O)NC1CCN(Cc2cc(Cl)c3cccnc3c2O)CC1", "species": "rat", "medium": "blood", "route": "intraperitoneal", "dose": "30 mg/kg", "Tmax": "3 h"}
{"SMILES": "COc1cc(/C=C/C(=O)CC(=O)/C=C/c2ccc(O)c(OC)c2)ccc1O", "species": "male Sprague-Dawley rat", "medium": "plasma", "route": "oral", "dose": "100 mg/kg", "Tmax": "0.167 h"}
{"SMILES": "N#Cc1[nH]nnc1-c1cc(Cl)cc(/C=C/c2cccc(C(F)(F)F)c2)c1", "species": "male Sprague-Dawley rat", "medium": "plasma", "route": "oral", "dose": "10 mg/kg", "Tmax": "5.3 h"}
{"SMILES": "CNC(=O)c1c(C)oc2cc(Oc3ncnc4cc(OC)c(OC)cc34)ccc12", "species": "Sprague-Dawley rat", "medium": "plasma", "route": "oral", "dose": "1 mg/kg", "setting": "single dose", "Tmax": "4.25 h"}
{"SMILES": "COc1ccc2c(Cc3ccccc3F)c3n(c(=O)c2c1OC)CCc1cc2c(cc1-3)OCO2", "species": "rat", "medium": "plasma", "route": "oral", "dose": "5 mg/kg", "Tmax": "2.66 h"}
{"SMILES": "N#Cc1ccc(Nc2nc(N)cc(Oc3c(F)cc(-c4ccc(C#N)cc4)cc3F)n2)cc1", "species": "Sprague-Dawley rat", "medium": "plasma", "route": "oral", "dose": "5 mg/kg", "Tmax": "4 h"}
